# From PubChem
# Only some compounds are listed: those with a hit (about 2.6% of all), similar ones and a draw of the others.
# esBAF inh – blocks esBAF chromatin remodeling in mouse ES cells. Bmi1-luciferase knock-in reporter, 24 h; 100% = twice the neutral-well signal. reporter increase, % at 12.5 µM. 350,000 compounds, 2% hits. AID 602393; in the data active means activation above about 40%; inconclusive means no clear call, values can overlap the other calls;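 further: a rise in the Bmi1 reporter signal indicates esBAF inhibition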
# Vif imaging – inhibitors of HIV Vif; 340,000 compounds, 0.35% hits; inhibition, % at 7.49 µM; HEK293T cells, Vif self-association by quenched fluorescence, imaging, 24 h; in the data active means inhibition above about 50%, passing the limit was not always enough; inconclusive means no clear call, values can overlap the other calls; inactive means below about 31%
# Xi reactivation – X-chromosome reactivation activator | activation, % at 7.58 µM | XiGFP mouse fibroblasts, % GFP-positive cells imaging, 3 d; cells co-treated with 5-aza-dC sensitizer; scaled so ellipticine positive control = 100% | 360,000 compounds, 0.055% hits;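 active means mean normalized replicate activation at least 10% and every replicate at or above 10%; inconclusive means only one of the two criteria met; inactive means mean below 10% and not all replicates reach 10%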
#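 assay system = SV40-immortalized XiGFP fibroblast cells, line 68-5-11 | buffer or medium = DMEM plus 5-aza-dC sensitizer | doses = single-point pinned compound dosing | times = 3-day compound exposure, then 15 min fixation at room temperature | benchmarks = positive control ellipticine, 6 µM final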
# MITF TRPM1 HTS – activators of MITF-driven TRPM1 promoter activity in SK-MEL-5 cells | activation, % at 12.5 µM | SK-MEL-5 TRPM1-promoter luciferase, 24 h; % of positive control, neutral wells = 0 | AID 588334 | 300,000 compounds, 0.75% hits;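 active means mean activation of at least 80% with every replicate also reaching 80%; inconclusive means mean reaches 80% but some replicate falls short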
# Wnt act – Wnt/beta-catenin pathway activation | activation, % at 9.35 µM | AID 743398 | Wnt/beta-catenin reporter cell assay, activator, plate reader | 300,000 compounds, 1.2% hits; in the data active means activation above about 30%, passing the limit was not always enough; inconclusive means no clear call, values can overlap the other calls
# A number is an active result; . = inactive; ? = inconclusive; / = no result given.
SMILES,esBAF inh,Vif imaging,Xi reactivation,MITF TRPM1 HTS,Wnt act
CO[C@@H]1CN(C)C(=O)c2cc(NC(=O)Nc3ccccc3)ccc2OC[C@@H](C)NC[C@@H]1C,.,/,.,/,/
COc1ccc(NC(=O)N(C)C[C@@H]2OCCCC[C@@H](C)Oc3ccc(NS(=O)(=O)c4ccc(C)cc4)cc3C(=O)N([C@H](C)CO)C[C@H]2C)cc1,.,/,.,/,/
Cn1c(SCc2c(Cl)cccc2Cl)nnc1-c1cccs1,47.9,.,/,.,/
Cc1ccccc1-c1nc2cc(NC(=O)C3CC3)ccc2o1,63,.,.,.,.
CCCCOC(=O)c1ccc(NC(=O)c2cnccn2)cc1,.,.,/,.,/
COc1ccccc1CNC(=O)C1CCC(CNS(=O)(=O)c2cccs2)CC1 (centres undefined),.,55,.,.,.
O=C(Nc1nc(-c2ccccc2)cs1)c1cccc([N+](=O)[O-])c1,61.3,.,/,.,/
C[C@@H]1CN([C@H](C)CO)C(=O)c2cc(NS(=O)(=O)c3cn(C)cn3)ccc2O[C@@H](C)CCCCO[C@H]1CN(C)CC1CCCCC1,.,/,.,/,/
COc1ccc2c3c(n(C)c2c1)[C@@H](CO)N(C(=O)Cc1ccccc1)CC31CCN(C(C)=O)CC1,/,/,.,/,/
COc1cccc(Nc2nc(N)nc(CCl)n2)c1,/,.,.,/,.
